We go through 6 molecules from BindingDB's records for doi:10.1016/j.ejmech.2010.04.038 (B.V. Patel Pharmaceutical Education and Research …, 2010).

Broadly, the IC50 is the concentration at which inhibition is half-maximal.

Chain of Transcription factor Jun (P05412 whole entry): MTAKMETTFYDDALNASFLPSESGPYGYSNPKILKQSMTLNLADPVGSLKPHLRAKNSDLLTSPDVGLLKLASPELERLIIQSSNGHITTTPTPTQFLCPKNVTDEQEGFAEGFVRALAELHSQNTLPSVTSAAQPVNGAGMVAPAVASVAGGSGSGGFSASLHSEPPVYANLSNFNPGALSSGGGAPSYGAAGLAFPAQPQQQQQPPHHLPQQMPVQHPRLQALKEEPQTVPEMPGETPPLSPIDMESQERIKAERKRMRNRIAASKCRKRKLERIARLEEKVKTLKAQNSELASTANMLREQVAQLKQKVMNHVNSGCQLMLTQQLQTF

This test has as its target Transcription factor Jun (Homo sapiens, UniProt P05412). The test can be described thus: Inhibition of AP1 expressed in HEK293 cells assessed as inhibition of PMA-induced transcriptional activation treated 24 hrs before PMA challenge by luciferase reporter gene assay. In outline:
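Six-point dose response […] and rising in ½-log steps, screened as in the primary reporter assay. IC50 calculated from the dose-response data.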
A general note: In a reporter assay the amount or activity of a reporter protein is the signal.
For the molecule `CNc1nc(-c2ccccc2)c(-c2nc3ccccc3c(=O)n2-c2ccc(Cl)cc2)s1` [3-(4-Chloro-phenyl)-2-(2-methylamino-4-phenyl-thiazol-5-yl)-3H-quinazolin-4-one], the IC50 was more than 500 µM. Regarding `CNc1nc(C)c(-c2nc3ccccc3c(=O)n2-c2ccc(Cl)cc2)s1` [3-(4-Chloro-phenyl)-2-(4-methyl-2-methylamino-thiazol-5-yl)-3H-quinazolin-4-one], the IC50 amounted to 3 µM. With `CCOC(=O)Nc1nc(C)c(-c2nc3ccccc3c(=O)n2-c2ccc(Cl)cc2)s1` [{5-[3-(4-Chloro-phenyl)-4-oxo-3,4-dihydro-quinazolin-2-yl]-4-methyl-thiazol-2-yl}-carbamic acid ethyl ester] the figure was 10 µM; with `CCOC(=O)Nc1nc(-c2ccccc2)c(-c2nc3ccccc3c(=O)n2-c2ccccc2)s1` [[5-(4-Oxo-3-phenyl-3,4-dihydro-quinazolin-2-yl)-4-phenylthiazol-2-yl]-carbamic acid ethyl ester], 5.7 µM.

Turning to `O=c1c2ccccc2nc(-c2sc(Nc3ccc(Cl)cc3)nc2-c2ccccc2)n1-c1ccc(Cl)cc1` [3-(4-Chloro-phenyl)-2-[2-(4-chloro-phenylamino)-4-phenyl-thiazol-5-yl]-3H-quinazolin-4-one], the IC50 was 4.3 µM. As to `COc1ccc(-n2c(-c3sc(Nc4ccc(Cl)cc4)nc3-c3ccccc3)nc3ccccc3c2=O)cc1` [2-[2-(4-Chloro-phenylamino)-4-phenyl-thiazol-5-yl]-3-(4-methoxy-phenyl)-3H quinazolin-4-one], the IC50 came to 14 µM.
